The list is not random: actives were taken first. Their share in the collection is about 2%.
C2C12 statin = suppressors of statin myotoxicity in C2C12 myotubes, primary screen, cell-based, single point, plate reader | C2C12 myotubes + simvastatin, ATP luminescence, 48 h; scaled: DMSO 0, geranylgeraniol control 100 | hit rate 0.78% among 330,000 | rescue of ATP level, % at 7.49 µM | AID 602340, 2012;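 active means mean ATP rescue above about 67%, or every replicate alone reaching that limit, limit read from the data, passing the limit was not always enough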;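 further: myotubes were challenged with 10 µM simvastatin during compound exposure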
CDK5 inh = inhibitors of human CDK5/p35 kinase, primary screen, biochemical, single concentration | Cyclin-dependent kinase 5 (Homo sapiens) + Cyclin-dependent kinase 5 activator 1 (Homo … | Recombinant CDK5/p35, ADP-Glo luminescence, 60 min | inhibition, % at 10 µM | hit rate 0.01% among 330,000;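 active means highest replicate inhibition of at least 50% and at least 75% of replicates reaching 50%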;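 further: plate controls were DMSO neutral control for no effect and GW8510 at 10 µM for full effect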
CAL PDZ FP-1 = CAL PDZ peptide-binding inhibitors, primary screen, biochemical, fluorescence polarization, Cer-tagged CAL PDZ, HTS. Golgi-associated PDZ and coiled-coil motif-containing protein (Homo sapiens), Q9HD26. purified CAL PDZ, TMR-peptide fluorescence polarization, 1 h. inhibition, % at 20 µM. hit rate 0.02% among 330,000. AID 504414, 2011;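 active means highest replicate inhibition of at least 40%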;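 further: plate controls were DMSO neutral control wells for no effect and unlabeled competitor peptide control wells for full effect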
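material = purified tagged CAL PDZ domain construct (CerCALP) | buffer or medium = sodium phosphate/NaCl buffer pH 7.4 with TCEP, IgG, Thesit | reagent = TMR-labelled reporter peptide T*-PRC34 bound in PDZ groove | incubation = 1 h room-temperature incubation prior to read | measured by = fluorescence polarization (mP) | evaluation = percent inhibition from loss of millipolarization | control set = unlabelled peptide and DMSO controls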
CAL PDZ FP-2 = untagged CAL PDZ binding inhibitors, primary screen, biochemical, fluorescence polarization, HTS | hit rate 0.92% among 300,000 | inhibition, % at 24.9 µM | purified CAL PDZ, TMR-peptide fluorescence polarization, 1 h | AID 602252, 2012;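 active means mean inhibition of at least 30% with at least half of replicates also reaching 30%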;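 further: 0% = DMSO neutral control and 100% = excess unlabeled competitor peptide PRC23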
dFosB act = activators of delta FosB homodimer, primary screen, biochemical, fluorescence polarization, TAMRA-CDK5 oligo, single point | Protein FosB (Mus musculus), P13346 | purified delta FosB; percent of positive-control signal above neutral wells | activation, % at 25 µM | hit rate 0.99% among 340,000 | AID 493131, 2011;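 active means mean activation above about 17%, with every replicate also reaching it, limit read from the data, passing the limit was not always enough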
Target sequence (P13346 whole entry, looked up): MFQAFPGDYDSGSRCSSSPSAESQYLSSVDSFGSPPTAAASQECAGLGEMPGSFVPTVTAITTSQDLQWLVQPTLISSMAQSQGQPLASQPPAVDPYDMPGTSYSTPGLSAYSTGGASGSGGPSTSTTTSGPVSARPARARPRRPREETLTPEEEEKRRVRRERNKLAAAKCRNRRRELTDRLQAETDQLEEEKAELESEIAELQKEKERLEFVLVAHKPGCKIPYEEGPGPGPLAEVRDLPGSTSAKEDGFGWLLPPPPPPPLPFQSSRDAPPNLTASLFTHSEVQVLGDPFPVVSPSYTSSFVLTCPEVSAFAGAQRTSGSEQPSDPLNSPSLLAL
S100A4 inh HTS = inhibitors of S100A4-myosin IIA peptide binding, primary screen, biochemical, fluorescence polarization, TAMRA-MyoIIA peptide; hit rate 0.14% among 360,000; AID 652163, 2013; Protein S100-A4 (Homo sapiens), P26447; inhibition, % at 10.7 µM;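 active means mean inhibition of at least 70% across replicates, with every replicate also reaching that level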
Target sequence (P26447 whole entry, looked up): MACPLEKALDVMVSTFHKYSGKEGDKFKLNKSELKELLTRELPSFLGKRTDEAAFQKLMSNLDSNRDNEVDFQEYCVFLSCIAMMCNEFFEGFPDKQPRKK
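Material: S100A4 monomer (human). Medium: Calcium-containing HEPES buffer, pH 7.2. Probe or stimulus: labelled myosin peptide probe, 5 nM. Compound dosing: one concentration per compound. Timing: polarization read 5 min after assay mix addition, stable 5–60 min. Benchmarks: DMSO as neutral control, TFP as positive control.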
Active calls of the source: *.

Screening COc1ccc2nc(NC(=O)c3ccc(F)cc3)sc2c1 returned C2C12 statin -5.6, CDK5 inh 1.0, CAL PDZ FP-1 2.3, CAL PDZ FP-2 -3.2, dFosB act 14.2 and S100A4 inh HTS -2.0.
`NC(=O)Cn1cc(/C=N\NS(=O)(=O)c2ccc(F)cc2)c2ccccc21` gave C2C12 statin 5.3, CDK5 inh -1.6, CAL PDZ FP-1 0.2, CAL PDZ FP-2 35.0*, dFosB act -2.8 and S100A4 inh HTS -2.5.
`Cc1cc2nc3ccc(N(C)C)cc3nc2cc1N` gave C2C12 statin -17.8, CDK5 inh 1.4, CAL PDZ FP-1 3.6, CAL PDZ FP-2 -1.8, dFosB act -90.5 and S100A4 inh HTS 177.9*.
COc1ccc(C2NC(C(=O)O)Cc3c2[nH]c2ccccc32)cc1OC (stereo not given) was read as C2C12 statin 115.7*, CDK5 inh -1.4, CAL PDZ FP-1 0.4, CAL PDZ FP-2 -1.4 and dFosB act 3.0.
`COc1ccccc1/C=C/C=N/NC(=O)c1cc(-c2ccc(C)o2)[nH]n1` gave C2C12 statin 1.3, CDK5 inh 1.8, CAL PDZ FP-1 -3.5, CAL PDZ FP-2 61.8*, dFosB act 10.6 and S100A4 inh HTS -2.3.
`CN(Cc1ccccc1)S(=O)(=O)c1ccc(N2CCOCC2)nc1` gave C2C12 statin 0.5, CDK5 inh -1.2, CAL PDZ FP-1 1.0, CAL PDZ FP-2 72.6*, dFosB act 4.2 and S100A4 inh HTS -7.9.
Screening CCOC(=O)c1c(C)[nH]c(C(=O)OCC(=O)Nc2cc(Cl)ccc2OC)c1C returned C2C12 statin -2.0, CDK5 inh 5.2, CAL PDZ FP-1 -2.5 and dFosB act -1.3.
For CC(C)N(Cc1nc(-c2ccccc2)no1)C(=O)C(C)(C)C the results were C2C12 statin 6.5, CDK5 inh -0.4, CAL PDZ FP-1 -1.0, CAL PDZ FP-2 10.0 and dFosB act 1.8.
For CCN1CCN(C(=O)c2cc3c(-c4ccc(Cl)cc4)nn(C)c3s2)CC1 the results were C2C12 statin 11.1, CDK5 inh 1.3, CAL PDZ FP-1 -3.2, dFosB act -33.9 and S100A4 inh HTS -6.1.
`COc1ccc2nc(C)cc(Nc3ccc(N4CCN(C)CC4)cc3)c2c1` gave C2C12 statin 27.8, CDK5 inh 0.6, CAL PDZ FP-1 -0.1, CAL PDZ FP-2 -0.9, dFosB act 76.6* and S100A4 inh HTS 2.5.
Screening O=C(/C=C/c1ccco1)NCc1ccc2c(c1)OCO2 returned C2C12 statin 12.3, CDK5 inh 0.4, CAL PDZ FP-1 -0.5, CAL PDZ FP-2 1.6, dFosB act 0.4 and S100A4 inh HTS -12.8.
Cc1cc(N2CCN(C)CC2)nc2ccc(NC(=S)N3CCCCC3)cc12 was read as CDK5 inh 2.1, CAL PDZ FP-1 0.5, CAL PDZ FP-2 -2.1, dFosB act -3.9 and S100A4 inh HTS -4.9.
For CN(C(=O)c1ccc(NC(=O)c2ccco2)cc1)c1ccccc1 the results were C2C12 statin -59.5, CDK5 inh 1.8, CAL PDZ FP-1 0.3, CAL PDZ FP-2 -5.3, dFosB act -8.6 and S100A4 inh HTS -3.2.
For C[C@@H]1CN([C@@H](C)CO)C(=O)c2cc(C#CCc3ccccc3)cnc2O[C@@H]1CN(C)Cc1ccc(C(=O)O)cc1 the results were C2C12 statin 1.9 and S100A4 inh HTS 1.2.
Screening Cc1ccc(C(=O)NN2C(=O)c3ccc(S(=O)(=O)c4ccc(C(=O)O)cc4)cc3C2=O)cc1 returned C2C12 statin 0.4, CDK5 inh 0.1, CAL PDZ FP-1 0.7, CAL PDZ FP-2 46.9*, dFosB act -2.0 and S100A4 inh HTS -3.0.
For CSc1cccc(NC(=S)NN(C)C)c1 the results were C2C12 statin 7.3, CDK5 inh 1.6, CAL PDZ FP-1 -0.4, CAL PDZ FP-2 63.6*, dFosB act -0.6 and S100A4 inh HTS -4.2.
`COc1ccc(S(=O)(=O)Nc2ccc3c(c2)C(=O)N([C@H](C)CO)C[C@H](C)[C@H](CN(C)Cc2ccc(Cl)c(Cl)c2)OCCCC[C@@H](C)O3)cc1` gave C2C12 statin 78.8*.
`COc1ccc(CN2C[C@H](C)[C@H](OC)CN(C)C(=O)c3cc(NC(C)=O)ccc3OC[C@@H]2C)cc1` gave C2C12 statin -10.3 and S100A4 inh HTS -3.8.
CC(C)Cc1nc2oc3c(NCC(C)O)ncnc3c2c2c1CCCC2 (stereo not given) was read as C2C12 statin -7.4, CDK5 inh 0.6, CAL PDZ FP-1 -2.0, CAL PDZ FP-2 42.6*, dFosB act -40.4 and S100A4 inh HTS -3.1.
For C[n+]1ccc(/C=C/c2ccccc2O)c2ccccc21 the results were CDK5 inh 2.2, CAL PDZ FP-1 -0.2, CAL PDZ FP-2 1.8, dFosB act -4.5 and S100A4 inh HTS -1.5.
`Cc1nc2ccccn2c1-c1nnco1` gave C2C12 statin 71.7*, CDK5 inh 0.3, CAL PDZ FP-1 -2.8, CAL PDZ FP-2 -0.2 and dFosB act -3.8.
For O=S(=O)(c1ccccc1F)N1CC[C@@H]2[C@@H](CO)Nc3ccc(-c4cccc(F)c4)cc3[C@@H]21 the results were C2C12 statin -15.3 and S100A4 inh HTS 4.2.
`CCn1c(-c2ccc(-c3ccccc3)cc2)c[nH]c1=S` gave C2C12 statin 124.9*, CDK5 inh 1.7, CAL PDZ FP-1 0.4, CAL PDZ FP-2 4.9 and dFosB act -3.8.
For CC(CN1CCN(C)CC1)OC(=O)c1ccccc1 (stereo not given) the results were C2C12 statin -5.3, CDK5 inh 1.9, CAL PDZ FP-2 -3.6 and dFosB act -1.5.
CCOc1ccc(-c2noc(CCC(=O)NC)n2)cc1OCC was read as C2C12 statin 95.4*, CDK5 inh 1.3, CAL PDZ FP-1 -0.3, CAL PDZ FP-2 2.1 and dFosB act 0.1.
Cc1ccc(S(=O)(=O)NCc2ccco2)c(C)c1C was read as C2C12 statin 3.1, CDK5 inh -0.1, CAL PDZ FP-1 0.6, CAL PDZ FP-2 0.0 and dFosB act -1.9.
O=C(N/N=C/c1ccc(OC(=O)c2ccco2)cc1)c1ccncc1 was read as C2C12 statin -2.6, CDK5 inh 0.6, CAL PDZ FP-1 17.2, CAL PDZ FP-2 -3.0, dFosB act -0.9 and S100A4 inh HTS 7.0.
`CC(C)c1cc(C(=O)Nc2ccc3c(c2)OCO3)no1` gave C2C12 statin 83.2*, CDK5 inh 1.0, CAL PDZ FP-1 -0.6, dFosB act -5.6 and S100A4 inh HTS 1.1.
